Source: ChEMBL document CHEMBL2375332, “Novel quinolone substituted thiazolidin-4-ones as anti-inflammatory, anticancer agents: design, synthesis and biological screening” (Eur J Med Chem, 2013)
≈ marks a conversion by molar mass, not a printed value. Calls of active or inactive are those of the source. The rule behind the calls is not given here.

Experiments:
[1] = tested on: Rattus norvegicus; assay: Antiinflammatory activity in albino rat assessed as inhibition of carrageenan-induced paw edema at 100 mg/kg, po administered 1 hr prior to carrageenan-challenge measured after 3 hrs relative to control; type: functional
Outline: (§1)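 Charles Foster albino rats of either sex (150–200 g, pregnant females excluded), six per group, dosed orally; 1 h later 0.2 mL of 1% carrageenan in 0.9% NaCl injected into right hind paw subplantar tissue. Paw volume read by plethysmometer at injection and 3 h later. Control group received carrageenan only. % inhibition = 1–Dt/Dc×100. Mean ± S.D.; one-way ANOVA with Tukey's test.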

[2] = tested on: BT-549; assay: Cytotoxicity against human BT549 cells at 100 ug/ml […] by MTT assay; type: cell-based
[3] = tested on: HeLa; assay: Cytotoxicity against human HeLa cells at 100 ug/ml […] by MTT assay; type: cell-based
[4] = tested on: COLO 205; assay: Induction of apoptosis in human COLO205 cells assessed as karyopyknosis at IC50 after 48 hrs by Hoechst 33258 staining-based inverted microscopic analysis; type: functional, cell-based
Outline: (§2)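 COLO-205 cells seeded at 10⁵ cells/ml and grown to 70-80% confluency. Treated at IC₅₀ dose for 48 h. Fixed in 4% formaldehyde for 30 min at room temperature, stained with Hoechst 33258 for 15 min, washed three times with PBS. Imaged by inverted fluorescence microscope (excitation 340-380 nm, emission 465 nm) at 400x and scored for nuclear morphology.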

[5] = Antitumor activity against mouse EAC […] Swiss albino mouse assessed as increase in life span at 100 mg/kg, ip relative to vehicle-treated control; type: functional, Ehrlich; conditions: route intraperitoneal
Outline: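 Female Swiss albino mice (6–8 weeks), six per group, inoculated i.p. on day 0 with 1×10⁶ viable EAC cells from donor ascites. Drug suspended in 0.25% CMC, given i.p. at 0.1 ml/10 g on days 10–14. Survival was monitored twice daily for 44 days. ILS(%) = [(MST treated/MST control) − 1]×100, where MST is total days survived divided by the number of animals.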

[6] = Antitumor activity against mouse EAC […] Swiss albino mouse assessed as change in body weight at 100 mg/kg, ip administered on day 10 measured on day 15 (reference value: 22.03 +/- 1.67%); type: functional, Ehrlich; conditions: route intraperitoneal
[7] = tested on: HeLa; assay: Cytotoxicity against human HeLa cells after 24 hrs by MTT assay; type: functional, cell-based
[8] = tested on: COLO 205; assay: Induction of apoptosis in human COLO205 cells assessed as late apoptotic cells at IC50 after 48 hrs by acridine orange-ethidium bromide staining assay; type: functional, cell-based
Outline: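 COLO-205 cells seeded at 10⁵ cells/ml, grown 24 h, then treated at IC₅₀ dose for 48 h. Floating and trypsinized adherent cells pooled, spun at 129 g for 5 min and washed in PBS. Stained with 1:1 acridine orange/ethidium bromide and viewed by fluorescence microscopy at 400x (green viable, orange-red apoptotic).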

[9] = tested on: COLO 205; assay: Inhibition of NF-kappaB in human COLO205 cells assessed as Bcl-2 down regulation at IC50 after 48 hrs by RT-PCR analysis; type: cell-based
Outline: (§3)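 About 4x10⁶ COLO-205 cells/well treated at IC₅₀ dose for 48 h. Total RNA extracted with TRI Reagent and quantified. Bcl-2 and Bax measured by RT-PCR against GAPDH (40 cycles: 94 °C, 55 °C, 72 °C). Products run on 1.5% agarose gel and quantified by band densitometry.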

[10] = tested on: COLO 205; assay: Cytotoxicity against human COLO205 cells […] by MTT assay; type: functional, cell-based
[11] = tested on: BT-549; assay: Cytotoxicity against human BT549 cells after 24 hrs by MTT assay; type: functional, cell-based; conditions: BT-549, 24 h
[12] = tested on: ACHN; assay: Cytotoxicity against human ACHN cells […] by MTT assay; type: functional, cell-based
[13] = tested on: COLO 205; assay: Induction of apoptosis in human COLO205 cells assessed as zeiosis at IC50 after 48 hrs by Hoechst 33258 staining-based inverted microscopic analysis; type: functional, cell-based; outline: as §2
[14] = tested on: COLO 205; assay: Inhibition of NF-kappaB in human COLO205 cells assessed as Bax up-regulation at IC50 after 48 hrs by RT-PCR analysis; type: cell-based; outline: as §3
[15] = Antitumor activity against mouse EAC […] Swiss albino mouse assessed as change in body weight at 100 mg/kg, ip administered everyday from day 10 to day 14 measured on day 12 (reference value: 22.03 +/- 1.67%); type: functional, Ehrlich; conditions: route intraperitoneal
[16] = tested on: COLO 205; assay: Induction of apoptosis in human COLO205 cells assessed as nuclear fragmentation at IC50 after 48 hrs by Hoechst 33258 staining-based inverted microscopic analysis; type: functional, cell-based; outline: as §2
[17] = tested on: Rattus norvegicus; assay: Antiinflammatory activity in albino rat assessed as inhibition of carrageenan-induced paw edema at 10 mg/kg, po administered 1 hr prior to carrageenan-challenge measured after 3 hrs relative to control; type: functional; outline: as §1

SMILES	inhibition in vivo at 100 mg/kg [1]	Activity [2]	Activity [3]	further results
COc1cc(C2SCC(=O)N2c2ccc3c(C)cc(=O)[nH]c3c2)ccc1O (centres undefined)	12.4%	54.11%	41.028%	
Cc1ccc(C2SCC(=O)N2c2ccc3c(C)cc(=O)[nH]c3c2)s1 (centres undefined)	15.8%	22.023%	31.485%	
Cc1cc(=O)[nH]c2cc(N3C(=O)CSC3c3ccncc3)ccc12 (centres undefined)	7.62%	22.176%	20.343%	
Cc1cc(=O)[nH]c2cc(N3C(=O)CSC3c3ccc(Br)s3)ccc12 (centres undefined)	24%	52.34%	33.267%	
Cc1cc(=O)[nH]c2cc(N3C(=O)CSC3c3cccs3)ccc12 (centres undefined)	18.6%	63.163%	83.762%	Activity [4]: Active; Activity [5]: 77.09%; MST [5]: 32.16 days; Activity [6]: 3.86%; IC50 [7]: 27.1 mg/L (≈ 79 µM); Activity [8]: Active; inhibition [9]: Active; IC50 [10]: 20.7 mg/L (≈ 60.6 µM); IC50 [11]: 43 mg/L (≈ 126 µM); IC50 [12]: 44.7 mg/L (≈ 131 µM); Activity [13]: Active; inhibition [14]: Active; Activity [15]: 6.66%; Activity [16]: Active
Cc1cc(=O)[nH]c2cc(N3C(=O)CSC3c3ccc(F)cc3)ccc12 (centres undefined)	19%	43.311%	14.231%	
Cc1cc(=O)[nH]c2cc(N3C(=O)CSC3N3CCCCC3)ccc12 (centres undefined)	2.77%	31.949%	29.394%	
COc1ccc(C2SCC(=O)N2c2ccc3c(C)cc(=O)[nH]c3c2)cc1 (centres undefined)	21.4%	39.334%	47.326%	
O=c1[nH]cc(F)c(=O)[nH]1 [FLUOROURACIL]				IC50 [10]: 4.56 mg/L (≈ 35.1 µM); IC50 [12]: 9.87 mg/L (≈ 75.9 µM)
Cc1cc(=O)[nH]c2cc(N3C(=O)CSC3c3ccccc3[N+](=O)[O-])ccc12 (centres undefined)	24.1%	44.953%	28.316%	
Cc1cc(=O)[nH]c2cc(N3C(=O)CSC3N3CCOCC3)ccc12 (centres undefined)	1.75%	25.274%	23.662%	
Cc1cc(=O)[nH]c2cc(N3C(=O)CSC3c3ccc(Cl)cc3)ccc12 (centres undefined)	13%	46.201%	20.198%	
Cc1cc(=O)[nH]c2cc(N3C(=O)CSC3c3cccc(Br)c3)ccc12 (centres undefined)	22.7%	40.062%	56.633%	
Cc1ccc(C2SCC(=O)N2c2ccc3c(C)cc(=O)[nH]c3c2)o1 (centres undefined)	10.1%	31.114%	27.453%	
Cc1cc(=O)[nH]c2cc(N3C(=O)CSC3c3cccc(Cl)c3)ccc12 (centres undefined)	23.3%	44.849%	44.158%	
Cc1cc(=O)[nH]c2cc(N3C(=O)CSC3c3cccc(O)c3)ccc12 (centres undefined)	14.3%	18.522%	71.485%	
Cc1cc(=O)[nH]c2cc(N3C(=O)CSC3c3ccccc3F)ccc12 (centres undefined)	20.4%	40.062%	59.6%	

SMILES	inhibition in vivo at 100 mg/kg [1]	Activity [2]	Activity [3]	further results
Cc1cc(=O)[nH]c2cc(N3C(=O)CSC3c3ccccc3O)ccc12 (centres undefined)	16.4%	44.328%	43.168%	
Cc1cc(=O)[nH]c2cc(N3C(=O)CSC3c3ccccc3Br)ccc12 (centres undefined)	14%	38.709%	44.279%	
Cc1cc(=O)[nH]c2cc(N3C(=O)CSC3c3cccnc3)ccc12 (centres undefined)	6.81%	29.032%	34.851%	
Cc1cc(=O)[nH]c2cc(N3C(=O)CSC3c3cccc(F)c3)ccc12 (centres undefined)	23.6%	50.052%	52.738%	
Cc1cc(=O)[nH]c2cc(N3C(=O)CSC3c3ccc([N+](=O)[O-])cc3)ccc12 (centres undefined)	25.2%	40.478%	54.851%	
Cc1cc(=O)[nH]c2cc(N3C(=O)CSC3c3ccccn3)ccc12 (centres undefined)	7.5%	18.028%	20%	
Cc1cc(=O)[nH]c2cc(N3C(=O)CSC3c3ccc(Br)o3)ccc12 (centres undefined)	23.3%	42.357%	31.332%	
Cc1cc(=O)[nH]c2cc(N3C(=O)CSC3/C=C/c3ccccc3)ccc12 (centres undefined)	20.8%	38.837%	42.057%	
COc1ccc(C2SCC(=O)N2c2ccc3c(C)cc(=O)[nH]c3c2)cc1OC (centres undefined)	20.6%	31.737%	30.492%	
Cc1cc(=O)[nH]c2cc(N3C(=O)CSC3c3ccc(Br)cc3)ccc12 (centres undefined)	12.4%	42.663%	65.742%	
Cc1cc(=O)[nH]c2cc(N3C(=O)CSC3c3ccco3)ccc12 (centres undefined)	5.16%	49.658%	41.188%	
COc1ccc2c(c1)c(CC(=O)O)c(C)n2C(=O)c1ccc(Cl)cc1 [INDOMETHACIN]				inhibition in vivo at 10 mg/kg [17]: 33.2%
Cc1cc(=O)[nH]c2cc(N3C(=O)CSC3c3ccccc3)ccc12 (centres undefined)	17.8%	71.578%	74.85%	Activity [4]: Active; Activity [5]: 60.57%; MST [5]: 29.16 days; Activity [6]: 5.93%; IC50 [7]: 35.1 mg/L (≈ 104 µM); Activity [8]: Active; inhibition [9]: Active; IC50 [10]: 31.4 mg/L (≈ 93.3 µM); IC50 [11]: 39.3 mg/L (≈ 117 µM); IC50 [12]: 78.9 mg/L (≈ 234 µM); Activity [13]: Active; inhibition [14]: Active; Activity [15]: 10.65%; Activity [16]: Active
Cc1cc(=O)[nH]c2cc(N3C(=O)CSC3c3ccccc3Cl)ccc12 (centres undefined)	14.5%	61.394%	52.496%	
Cc1cc(=O)[nH]c2cc(N3C(=O)CSC3c3ccc(O)cc3)ccc12 (centres undefined)	22.9%	42.143%	68.91%	
Cc1cc(=O)[nH]c2cc(N3C(=O)CSC3c3ccc(N(C)C)cc3)ccc12 (centres undefined)	13.3%	29.327%	33.267%	
